The source made the active and inactive calls. The rule behind the calls is not given here. Non-standard residues stand in square brackets, D forms with d. Residues, ends and D or L forms follow the SMILES beside them. ξ: configuration not given here. *: point of attachment. X1 = COc1ccc(/C=C\c2cc(OC)c(OC)c(OC)c2)cc1N*; 2Abz = Nc1ccccc1C(=O)O; ξNle = CCCCC(N)C(=O)O; Bz = O=C(c1ccccc1)*

The values that follow come from ChEMBL document CHEMBL4364329, “Prodrug Activation by a Viral Protease: Evaluating Combretastatin Peptide Hybrids To Selectively Target Infected Cells” (ACS Med Chem Lett, 2019).

Data set [1] concerns HeLa. The data set is described as follows: Cytotoxicity against human HeLa cells harboring Dengue virus serotype 2 NS2B-NS3 protease assessed as reduction in cell viability after 72 hrs by cell titer blue assay. The data set is classed as functional, cell-based. The method, boiled down: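 DENV2 protease-expressing HeLa cells (DENV2proHeLa) were incubated with compound for 72 h. CC50 was determined from triplicate wells.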
On the technique in general: Alamar Blue is a resazurin reagent that responds to reducing activity.

The target in data set [2] is Tubulin (Sus scrofa) (UniProt P02554+P02550). The data set is described as follows: Inhibition of porcine tubulin polymerization at 10 uM preincubated at 37 degC for 30 mins followed by chilling to 0 degC and subsequent addition of GTP by microtiter plate based absorbance detection assay relative to control. The data set is classed as protein assay.
Data set [3] concerns the target Genome polyprotein (dengue virus type 2) (UniProt P29990). The data set is described as follows: Inhibition of Dengue virus serotype 2 NS2B-NS3 protease expressed in Escherichia coli BL21 lambda (DE3) cells at 250 uM preincubated with enzyme for 15 mins followed by 2-Abz-Nle-Lys-Arg-Arg-Ser-(3-NO2)-Tyr-NH2 FRET substrate addition measured for 15 mins by fluorescence analysis.

The test system of data set [4] is CCCCC(NC(=O)c1ccccc1N)C(=O)N[C@@H](CCCCN)C(=O)N[C@@H](CCCNC(=N)N)C(=O)N[C@@H](CCCNC(=N)N)C(=O)N[C@@H](CO)C(=O)N[C@@H](Cc1ccc(O)cc1)C(N)=O. In words: (§1) Substrate activity at Dengue virus serotype 2 NS2B-NS3 protease expressed in Escherichia coli BL21 lambda (DE3) cells assessed as Km for compound hydrolysis in TRIS buffer at pH 9 incubated for 10 mins at room temperature by Lineweaver-Burk plot analysis. Format: ADME, dengue virus type 2. The method, boiled down:
(§2)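 Recombinant DENV NS2B-NS3 protease at 1 μM incubated with substrate from 100 μM up to 1 mM in pH 9 buffer for 10 min at room temperature. Triplicate wells. Km, vmax and kcat were derived from a Lineweaver–Burk plot.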

In data set [5] the test system is COc1ccc(/C=C\c2cc(OC)c(OC)c(OC)c2)cc1NC(=O)CNC(=O)CNC(=O)[C@H](CCCNC(=N)N)NC(=O)[C@H](CCCNC(=N)N)NC(=O)c1ccccc1. The description is as §1. Format: ADME, dengue virus type 2. The method, boiled down: as §2
Data set [6] has as its system COc1ccc(/C=C\c2cc(OC)c(OC)c(OC)c2)cc1NC(=O)CNC(=O)[C@H](CCCNC(=N)N)NC(=O)[C@H](CCCCN)NC(=O)c1ccccc1. The data set is described as §1. Format: ADME, dengue virus type 2. The method, boiled down:
as §2

Data set [7] has as its system COc1ccc(/C=C\c2cc(OC)c(OC)c(OC)c2)cc1NC(=O)CNC(=O)[C@H](CCCNC(=N)N)NC(=O)[C@H](CCCNC(=N)N)NC(=O)c1ccccc1. Described as §1. Format: ADME, dengue virus type 2. The method, boiled down:
as §2

Data set [8] deals with COc1ccc(/C=C\c2cc(OC)c(OC)c(OC)c2)cc1NC(=O)[C@H](C)NC(=O)[C@H](CCCNC(=N)N)NC(=O)[C@H](CCCNC(=N)N)NC(=O)c1ccccc1. The description is as §1. The data set is classed as ADME, dengue virus type 2. The method, boiled down:
as §2

Sequence of Tubulin (Sus scrofa) (P02550 whole entry, looked up): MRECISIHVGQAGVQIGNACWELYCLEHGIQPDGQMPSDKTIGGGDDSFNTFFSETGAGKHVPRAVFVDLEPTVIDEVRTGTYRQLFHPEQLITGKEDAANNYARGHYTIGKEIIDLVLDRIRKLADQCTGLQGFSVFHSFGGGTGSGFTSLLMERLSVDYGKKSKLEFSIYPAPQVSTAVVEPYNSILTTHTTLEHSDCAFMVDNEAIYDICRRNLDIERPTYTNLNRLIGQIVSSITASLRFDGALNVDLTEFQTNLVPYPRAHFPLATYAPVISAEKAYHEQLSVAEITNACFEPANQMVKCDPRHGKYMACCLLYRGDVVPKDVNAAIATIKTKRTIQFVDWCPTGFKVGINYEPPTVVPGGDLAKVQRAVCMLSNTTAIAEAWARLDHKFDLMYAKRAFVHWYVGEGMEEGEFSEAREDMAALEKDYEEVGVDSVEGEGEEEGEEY
Sequence of Tubulin (Sus scrofa) (P02554 whole entry, looked up): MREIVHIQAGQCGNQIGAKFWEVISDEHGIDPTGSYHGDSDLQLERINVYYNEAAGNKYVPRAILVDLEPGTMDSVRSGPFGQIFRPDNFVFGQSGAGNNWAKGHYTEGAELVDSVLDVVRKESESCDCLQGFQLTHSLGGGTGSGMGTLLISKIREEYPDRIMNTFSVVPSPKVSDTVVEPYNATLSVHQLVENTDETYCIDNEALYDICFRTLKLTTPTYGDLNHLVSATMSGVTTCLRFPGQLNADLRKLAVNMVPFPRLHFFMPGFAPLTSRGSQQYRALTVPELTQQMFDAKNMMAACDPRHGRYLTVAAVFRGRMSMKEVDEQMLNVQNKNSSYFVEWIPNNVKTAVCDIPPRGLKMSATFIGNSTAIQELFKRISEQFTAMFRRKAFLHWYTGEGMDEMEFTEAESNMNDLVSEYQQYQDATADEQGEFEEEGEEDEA

On to `COc1ccc(/C=C\c2cc(OC)c(OC)c(OC)c2)cc1N`, for which, in data set [1], the Activity entry is “Toxic”. In addition, the inhibition in data set [2] came out at 33.1%.
On to `COc1ccc(/C=C\c2cc(OC)c(OC)c(OC)c2)cc1NC(=O)CCNC(=O)[C@H](CCCNC(=N)N)NC(=O)[C@H](CCCNC(=N)N)NC(=O)c1ccccc1`, for which, in data set [1], the Activity result is “Toxic”. Further, in data set [2], the inhibition was determined as 3.4%.
On to `COc1ccc(/C=C\c2cc(OC)c(OC)c(OC)c2)cc1NC(=O)CN`, for which the inhibition in data set [2] turned out to be 61%.
Turning to `COc1ccc(/C=C\c2cc(OC)c(OC)c(OC)c2)cc1NC(=O)CNC(=O)[C@H](CCCNC(=N)N)NC(=O)[C@H](CCCCN)NC(=O)c1ccccc1`, the Activity result in data set [1] was “Toxic”. Further, the inhibition in data set [2] is -5.7%.
As to `COc1ccc(/C=C\c2cc(OC)c(OC)c(OC)c2)cc1NC(=O)CNC(=O)[C@H](CCCNC(=N)N)NC(=O)[C@H](CCCNC(=N)N)NC(=O)c1ccccc1`, in data set [1], the Activity result is “Toxic”. Also, the inhibition in data set [2] worked out at 26%.
With `COc1ccc(/C=C\c2cc(OC)c(OC)c(OC)c2)cc1NC(=O)[C@H](C)N`, the inhibition in data set [2] was determined as 40.5%.
On to `COc1ccc(/C=C\c2cc(OC)c(OC)c(OC)c2)cc1NC(=O)[C@H](C)NC(=O)[C@H](CCCNC(=N)N)NC(=O)[C@H](CCCCN)NC(=O)c1ccccc1`, for which the inhibition in data set [2] is -4.9%.
For `COc1ccc(/C=C\c2cc(OC)c(OC)c(OC)c2)cc1NC(=O)[C@H](C)NC(=O)[C@H](CCCNC(=N)N)NC(=O)[C@H](CCCNC(=N)N)NC(=O)c1ccccc1`, in data set [1], the Activity result is “Toxic”. In addition, the inhibition in data set [2] came out at 3.4%.
Turning to `COc1ccc(/C=C\c2cc(OC)c(OC)c(OC)c2)cc1NC(=O)[C@H](CO)NC(=O)[C@H](CCCNC(=N)N)NC(=O)[C@H](CCCCN)NC(=O)c1ccccc1`, in data set [2], the inhibition was -4.2%.
Consider `COc1ccc(/C=C\c2cc(OC)c(OC)c(OC)c2)cc1NC(=O)[C@H](CO)NC(=O)[C@H](CCCNC(=N)N)NC(=O)[C@H](CCCNC(=N)N)NC(=O)c1ccccc1`, for which the Activity entry in data set [1] is “Toxic”. Besides, in data set [2], the inhibition worked out at 1.9%.
Regarding `COc1ccc(/C=C\c2cc(OC)c(OC)c(OC)c2)cc1O`, the Activity result in data set [1] was “Toxic”. In addition, the inhibition in data set [2] was 60.3%.
With `N=C(N)NCCC[C@H](NC(=O)[C@H](CCCNC(=N)N)NC(=O)c1ccccc1)C(=O)O` (Bz-Arg-Arg-OH), the inhibition in data set [3] was 35%.
For the compound `N=C(N)NCCC[C@H](NC(=O)[C@H](CCCCN)NC(=O)c1ccccc1)C(=O)O` (Bz-Lys-Arg-OH), the inhibition in data set [3] amounted to 12.2%.
In the case of `COc1ccc(/C=C\c2cc(OC)c(OC)c(OC)c2)cc1NC(=O)CNC(=O)CNC(=O)[C@H](CCCNC(=N)N)NC(=O)[C@H](CCCNC(=N)N)NC(=O)c1ccccc1` (Bz-RRGG-X1), in data set [1], the Activity result is “Toxic”. In addition, the inhibition in data set [2] was 13.4%.
For the compound `CCCCC(NC(=O)c1ccccc1N)C(=O)N[C@@H](CCCCN)C(=O)N[C@@H](CCCNC(=N)N)C(=O)N[C@@H](CCCNC(=N)N)C(=O)N[C@@H](CO)C(=O)N[C@@H](Cc1ccc(O)cc1)C(N)=O` (stereo partly drawn) (H-[2Abz][ξNle]KRRSY-NH2), in data set [2], the inhibition entry was “inactive”.
Turning to “Genome polyprotein (Dengue virus 2 Thailand/16681/84)”, the Km in data set [4] is 182 µM; in data set [5], 144 µM; in data set [6], 173 µM; in data set [7], 225 µM; in data set [8] it was 949 µM. In addition, the Vmax was 10.1 µM/min in data set [4]; 4.69 µM/min in data set [5]; 2.14 µM/min in data set [6]; 6.18 µM/min in data set [7]; 17 µM/min in data set [8]. The kcat in data set [4] is 0.168 s⁻¹; in data set [5], 0.0782 s⁻¹; in data set [6], 0.0357 s⁻¹; in data set [7] it was 0.103 s⁻¹; in data set [8] it was 0.284 s⁻¹.

The term inhibition denotes the change of the read-out against control, counted positive when it falls. A word on the Km: it is the concentration of substrate that gives half-maximal velocity. One may read the Vmax as the top rate of the reaction or transport when substrate is in excess. The term kcat denotes the number of substrate molecules converted per active site and unit of time at saturation.
